Measured values published in ChEMBL document CHEMBL1157546, “3-(2-Aminocarbonylphenyl)propanoic acid analogs as potent and selective EP3 receptor antagonists. part 2: optimization of the side chains to improve in vitro and in vivo potencies” (Bioorg Med Chem, 2010).

Tests used:
[1] = target: T1, Prostaglandin E2 receptor EP3 subtype (Mus musculus, UniProt P30557); experiment: Antagonist activity at mouse EP3 receptor expressed in CHO cells assessed as inhibition of PGE2-induced increase intracellular calcium level in presence of 1% BSA by fluorimetry; format: functional, cell-based
T1 sequence (P30557 whole entry): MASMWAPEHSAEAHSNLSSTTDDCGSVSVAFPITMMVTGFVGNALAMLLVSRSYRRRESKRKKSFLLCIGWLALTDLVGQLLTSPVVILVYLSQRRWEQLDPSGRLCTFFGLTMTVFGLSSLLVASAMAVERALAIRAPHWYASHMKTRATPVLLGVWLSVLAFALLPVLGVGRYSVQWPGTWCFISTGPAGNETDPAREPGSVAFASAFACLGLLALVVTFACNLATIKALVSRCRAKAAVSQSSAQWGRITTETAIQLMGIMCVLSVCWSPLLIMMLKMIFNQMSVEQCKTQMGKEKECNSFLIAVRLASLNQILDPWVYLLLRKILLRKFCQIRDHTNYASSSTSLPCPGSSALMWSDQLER
Summary of the method: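 CHO cells expressing mouse EP3 seeded at 1 × 10⁴ cells/well and grown two days in 10% FBS/αMEM (37 °C, 5% CO2). Loaded 1 h with Fura 2/AM, indomethacin and 2.5 mM probenecid, rinsed, then held 1 h dark at room temperature in HBSS with 1% BSA and 10 mM HEPES. Compound added with 10 nM PGE2. Ca²⁺ read at 340/380 nm excitation, 500 nm emission; % inhibition relative to the PGE2 response without compound.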

[2] = target: T1, Prostaglandin E2 receptor EP3 subtype; experiment: Displacement of [3H]PGE2 from mouse EP3 receptor expressed in CHO cell membrane; format: cell membranes
[3] = AUC in rat at […], iv; format: ADME, organism-based; set-up: dose 1.2 mg/kg, route intravenous; conditions: plasma
[4] = Cmax in rat at 11 mg/kg, po; format: ADME, organism-based; set-up: dose 11 mg/kg, route oral; conditions: in vivo
[5] = Volume of distribution at steady state in rat at […], iv; format: ADME, organism-based; set-up: dose 1.2 mg/kg, route intravenous; conditions: in vivo, read-out: Vdss
Rattus norvegicus [6] = experiment: Inhibition of PGE2-induced uterine contraction in intraduodenally dosed pregnant rat at 1 mg/kg; format: functional; conditions: route intraduodenal
Summary of the method: (§1)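 Pregnant rats with uterine pressure recorded by transducer. Once spontaneous motility was stable, compound in 0.5% methylcellulose (5 mL/kg) or vehicle given intraduodenally. PGE2 given iv 30 min later.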

Rattus norvegicus [7] = experiment: Inhibition of PGE2-induced uterine contraction in intraduodenally dosed pregnant rat at 0.3 mg/kg; format: functional; conditions: route intraduodenal; summary of the method: as §1
[8] = AUC in rat at 11 mg/kg, po; format: ADME, organism-based; set-up: dose 11 mg/kg, route oral; conditions: plasma
Rattus norvegicus [9] = experiment: Inhibition of PGE2-induced uterine contraction in intraduodenally dosed pregnant rat at 0.1 mg/kg; format: functional; conditions: route intraduodenal; summary of the method: as §1
[10] = Oral bioavailability in rat at 11 mg/kg, po; format: ADME, organism-based; conditions: in vivo
[11] = target: T2, Prostaglandin E2 receptor EP1 subtype (Mus musculus, UniProt P35375); experiment: Displacement of [3H]PGE2 from mouse EP1 receptor expressed in CHO cell membrane; format: cell membranes
T2 sequence (P35375 whole entry): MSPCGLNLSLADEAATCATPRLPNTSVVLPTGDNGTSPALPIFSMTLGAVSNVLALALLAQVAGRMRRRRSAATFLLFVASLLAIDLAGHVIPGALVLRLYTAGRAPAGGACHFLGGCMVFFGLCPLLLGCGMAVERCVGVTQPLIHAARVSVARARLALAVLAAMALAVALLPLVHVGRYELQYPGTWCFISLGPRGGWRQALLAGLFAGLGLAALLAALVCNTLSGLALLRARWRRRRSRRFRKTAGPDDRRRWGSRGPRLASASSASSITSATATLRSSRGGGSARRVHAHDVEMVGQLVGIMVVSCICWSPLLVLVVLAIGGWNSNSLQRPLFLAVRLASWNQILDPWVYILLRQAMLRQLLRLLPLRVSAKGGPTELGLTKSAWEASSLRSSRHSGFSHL

[12] = target: Prostaglandin E2 receptor EP4 subtype (Mus musculus, UniProt P32240); experiment: Displacement of [3H]PGE2 from mouse EP4 receptor expressed in CHO cell membrane; format: cell membranes
[13] = target: Prostaglandin E2 receptor EP2 subtype (Mus musculus, UniProt Q62053); experiment: Displacement of [3H]PGE2 from mouse EP2 receptor expressed in CHO cell membrane; format: cell membranes
[14] = AUC in rat at 13 mg/kg, po; format: ADME, organism-based; set-up: dose 13 mg/kg, route oral; conditions: plasma
[15] = Oral bioavailability in rat at 13 mg/kg, po; format: ADME, organism-based; conditions: in vivo
[16] = Cmax in rat at 13 mg/kg, po; format: ADME, organism-based; set-up: dose 13 mg/kg, route oral; conditions: in vivo

Sequence of Prostaglandin E2 receptor EP4 subtype (P32240 whole entry): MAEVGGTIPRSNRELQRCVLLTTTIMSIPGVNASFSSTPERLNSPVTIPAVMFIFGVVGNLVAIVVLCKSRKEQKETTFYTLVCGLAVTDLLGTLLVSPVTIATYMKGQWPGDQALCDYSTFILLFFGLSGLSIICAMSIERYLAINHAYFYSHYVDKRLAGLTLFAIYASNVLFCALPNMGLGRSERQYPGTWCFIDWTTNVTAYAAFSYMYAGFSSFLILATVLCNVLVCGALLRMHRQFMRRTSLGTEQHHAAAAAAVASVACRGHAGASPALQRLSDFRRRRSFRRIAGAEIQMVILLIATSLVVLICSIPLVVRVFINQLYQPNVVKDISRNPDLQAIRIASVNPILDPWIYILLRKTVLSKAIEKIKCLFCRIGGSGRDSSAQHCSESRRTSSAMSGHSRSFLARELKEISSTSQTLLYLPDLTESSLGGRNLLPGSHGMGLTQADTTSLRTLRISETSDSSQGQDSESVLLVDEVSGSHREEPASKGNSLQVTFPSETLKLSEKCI
Sequence of Prostaglandin E2 receptor EP2 subtype (Q62053 whole entry): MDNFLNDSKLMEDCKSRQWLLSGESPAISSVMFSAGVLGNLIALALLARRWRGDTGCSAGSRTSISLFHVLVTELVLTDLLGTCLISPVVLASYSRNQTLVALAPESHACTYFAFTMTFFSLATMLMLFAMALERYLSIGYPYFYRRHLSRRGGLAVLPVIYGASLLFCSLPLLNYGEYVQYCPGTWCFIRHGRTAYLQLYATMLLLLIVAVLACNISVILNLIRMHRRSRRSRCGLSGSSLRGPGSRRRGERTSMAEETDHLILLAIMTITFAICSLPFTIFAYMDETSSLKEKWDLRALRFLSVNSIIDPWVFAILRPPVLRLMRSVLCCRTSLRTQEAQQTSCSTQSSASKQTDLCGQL

SMILES | IC50 [1] [nM] | Ki [2] [nM] | also measured
COc1cccc(OCc2ccc(CCC(=O)O)c(C(=O)NC(CC(C)C)c3cc(C)cc(C)c3)c2)c1 (centres undefined) | 3.2 | 0.27 | –
CC(C)CC(NC(=O)c1cc(COc2ccccc2)ccc1CCC(=O)O)c1cc(F)cc(F)c1 (centres undefined) | 19 | 0.3 | –
COc1ccc(C(CC(C)C)NC(=O)c2cc(COc3ccccc3)ccc2CCC(=O)O)cc1 (centres undefined) | 59 | 0.36 | –
Cc1cc(C)cc(C(CC(C)C)NC(=O)c2cc(COc3cccc(F)c3F)ccc2CCC(=O)O)c1 (centres undefined) | 3.6 | 0.15 | –
COc1ccc(C(CC(C)C)NC(=O)c2cc(COc3cccc(C#N)c3)ccc2CCC(=O)O)cc1OC (centres undefined) | 3.7 | 0.67 | –
Cc1cc(C)cc(C(CC(C)C)NC(=O)c2cc(COc3cc(F)ccc3F)ccc2CCC(=O)O)c1 (centres undefined) | – | – | AUC [3]: 470 ng·h/mL; Cmax [4]: 520 ng/mL; Vd [5]: 1.43 L/kg; inhibition in vivo at 1 mg/kg (Rattus norvegicus [6]): 98%; inhibition in vivo at 0.3 mg/kg (Rattus norvegicus [7]): 93%; AUC [8]: 850 ng·h/mL; inhibition in vivo at 0.1 mg/kg (Rattus norvegicus [9]): 48%; bioavailability [10]: 19%
Cc1cc(C(CC(C)C)NC(=O)c2cc(COc3ccccc3)ccc2CCC(=O)O)ccc1F (centres undefined) | 18 | 0.16 | Ki [11]: > 10000 nM; Ki [12]: 630 nM; inhibition in vivo at 1 mg/kg (Rattus norvegicus [6]): 73%; inhibition in vivo at 0.3 mg/kg (Rattus norvegicus [7]): 31%; Ki [13]: > 10000 nM
Cc1cc(C)cc(C(CC(C)C)NC(=O)c2cc(COc3ccccc3F)ccc2CCC(=O)O)c1 (centres undefined) | 13 | 0.1 | –
Cc1cc(C)cc(C(CC(C)C)NC(=O)c2cc(COc3cc(F)cc(F)c3)ccc2CCC(=O)O)c1 (centres undefined) | 10 | 0.19 | –
CC(C)CC(NC(=O)c1cc(COc2ccccc2)ccc1CCC(=O)O)c1ccc(F)c(F)c1 (centres undefined) | 47 | 0.4 | –
COc1cccc(C(CC(C)C)NC(=O)c2cc(COc3ccccc3)ccc2CCC(=O)O)c1 (centres undefined) | 21 | 0.13 | –
Cc1ccccc1C(CC(C)C)NC(=O)c1cc(COc2ccccc2)ccc1CCC(=O)O (centres undefined) | 230 | 0.94 | –
CC(C)CC(NC(=O)c1cc(COc2ccccc2)ccc1CCC(=O)O)c1ccc(Cl)cc1 (centres undefined) | 51 | 0.28 | –
Cc1cccc(C(CC(C)C)NC(=O)c2cc(COc3cccc(C#N)c3)ccc2CCC(=O)O)c1 (centres undefined) | 6.6 | 0.2 | –
COc1cccc(C(CC(C)C)NC(=O)c2cc(COc3cccc(C#N)c3)ccc2CCC(=O)O)c1 (centres undefined) | 3.2 | 0.13 | –
Cc1cc(C)cc(C(CC(C)C)NC(=O)c2cc(COc3c(F)cccc3F)ccc2CCC(=O)O)c1 (centres undefined) | 59 | 1.3 | –
Cc1cc(C)cc(C(CC(C)C)NC(=O)c2cc(COc3cccc(C#N)c3)ccc2CCC(=O)O)c1 (centres undefined) | – | – | inhibition in vivo at 1 mg/kg (Rattus norvegicus [6]): 95%; inhibition in vivo at 0.3 mg/kg (Rattus norvegicus [7]): 55%
Cc1cccc(C(CC(C)C)NC(=O)c2cc(COc3ccccc3)ccc2CCC(=O)O)c1 (centres undefined) | 37 | 0.3 | –
Cc1cc(C)cc(C(CC(C)C)NC(=O)c2cc(COc3ccc(Cl)cc3)ccc2CCC(=O)O)c1 (centres undefined) | 30 | 0.62 | –
COc1ccccc1C(CC(C)C)NC(=O)c1cc(COc2ccccc2)ccc1CCC(=O)O (centres undefined) | 190 | 1.2 | –
Cc1cc(C(CC(C)C)NC(=O)c2cc(COc3cccc(C#N)c3)ccc2CCC(=O)O)ccc1F (centres undefined) | 2.8 | 0.2 | –
Cc1ccc(C(CC(C)C)NC(=O)c2cc(COc3ccccc3)ccc2CCC(=O)O)cc1F (centres undefined) | 67 | 0.2 | –
Cc1cc(C)cc(C(CC(C)C)NC(=O)c2cc(COc3ccc(F)cc3)ccc2CCC(=O)O)c1 (centres undefined) | 5.4 | 0.25 | –
CC(C)CC(NC(=O)c1cc(COc2cccc(C#N)c2)ccc1CCC(=O)O)c1ccc(F)cc1 (centres undefined) | 7.1 | 0.17 | –

SMILES | IC50 [1] [nM] | Ki [2] [nM] | also measured
CC(C)CC(NC(=O)c1cc(COc2ccccc2)ccc1CCC(=O)O)c1ccccc1F (centres undefined) | 130 | 1.4 | –
CC(C)CC(NC(=O)c1cc(COc2ccccc2)ccc1CCC(=O)O)c1ccc(C(F)(F)F)cc1 (centres undefined) | 32 | 0.76 | –
CC(C)CC(NC(=O)c1cc(COc2ccccc2)ccc1CCC(=O)O)c1cc(F)cc(C(F)(F)F)c1 (centres undefined) | 15 | 0.45 | –
Cc1cc(C)cc(C(CC(C)C)NC(=O)c2cc(COc3ccccc3C)ccc2CCC(=O)O)c1 (centres undefined) | – | – | inhibition in vivo at 1 mg/kg (Rattus norvegicus [6]): 83%; inhibition in vivo at 0.3 mg/kg (Rattus norvegicus [7]): 62%
CC(C)CC(NC(=O)c1cc(COc2ccccc2)ccc1CCC(=O)O)c1cccc(F)c1 (centres undefined) | 40 | 0.2 | –
CC(C)CC(NC(=O)c1cc(COc2ccccc2)ccc1CCC(=O)O)c1ccc(F)c(Cl)c1 (centres undefined) | 25 | 0.26 | –
CC(C)CC(NC(=O)c1cc(COc2ccccc2)ccc1CCC(=O)O)c1ccc(C(F)(F)F)c(F)c1 (centres undefined) | 53 | 0.7 | –
Cc1cc(C)cc(C(CC(C)C)NC(=O)c2cc(COc3ccccc3C#N)ccc2CCC(=O)O)c1 (centres undefined) | 9.4 | 0.35 | –
Cc1cc(C)cc(C(CC(C)C)NC(=O)c2cc(COc3ccccc3)ccc2CCC(=O)O)c1 (centres undefined) | – | – | inhibition in vivo at 0.3 mg/kg (Rattus norvegicus [7]): 28%
CC(C)CC(NC(=O)c1cc(COc2ccccc2)ccc1CCC(=O)O)c1ccc(F)cc1 (centres undefined) | 20 | 0.93 | –
CC(C)CC(NC(=O)c1cc(COc2ccccc2)ccc1CCC(=O)O)c1ccc2c(c1)OCCO2 (centres undefined) | 19 | 0.44 | –
Cc1ccc(OCc2ccc(CCC(=O)O)c(C(=O)NC(CC(C)C)c3cc(C)cc(C)c3)c2)cc1 (centres undefined) | 16 | 0.67 | –
Cc1cc(C)cc(C(CC(C)C)NC(=O)c2cc(COc3ccc(C#N)cc3)ccc2CCC(=O)O)c1 (centres undefined) | 16 | 0.46 | –
Cc1ccc(C(CC(C)C)NC(=O)c2cc(COc3ccccc3)ccc2CCC(=O)O)cc1C (centres undefined) | 16 | 0.17 | –
Cc1cc(C)cc(C(CC(C)C)NC(=O)c2cc(COc3cccc(F)c3)ccc2CCC(=O)O)c1 (centres undefined) | – | – | AUC [3]: 440 ng·h/mL; AUC [14]: 1090 ng·h/mL; Vd [5]: 1.32 L/kg; inhibition in vivo at 1 mg/kg (Rattus norvegicus [6]): 84%; bioavailability [15]: 23%; Cmax [16]: 390 ng/mL; inhibition in vivo at 0.3 mg/kg (Rattus norvegicus [7]): 66%
Cc1cccc(OCc2ccc(CCC(=O)O)c(C(=O)NC(CC(C)C)c3cc(C)cc(C)c3)c2)c1 (centres undefined) | 4.2 | 0.11 | –
COc1ccc(C(CC(C)C)NC(=O)c2cc(COc3ccccc3)ccc2CCC(=O)O)cc1OC (centres undefined) | 24 | 0.5 | –
Cc1ccc(C(CC(C)C)NC(=O)c2cc(COc3ccccc3)ccc2CCC(=O)O)cc1 (centres undefined) | 51 | 0.63 | –
CC(C)CC(NC(=O)c1cc(COc2ccccc2)ccc1CCC(=O)O)c1cccc(Cl)c1 (centres undefined) | 35 | 0.18 | –
Cc1cc(C)cc(C(CC(C)C)NC(=O)c2cc(COc3ccc(F)c(F)c3)ccc2CCC(=O)O)c1 (centres undefined) | 5.7 | 0.34 | –
COc1ccc(C(CC(C)C)NC(=O)c2cc(COc3ccccc3)ccc2CCC(=O)O)cc1F (centres undefined) | 42 | 0.14 | –
CC(C)CC(NC(=O)c1cc(COc2ccccc2)ccc1CCC(=O)O)c1cccc(C(F)(F)F)c1 (centres undefined) | 39 | 0.39 | –
COc1ccc(C(CC(C)C)NC(=O)c2cc(COc3ccccc3)ccc2CCC(=O)O)cc1C (centres undefined) | 11 | 0.16 | –
